Reference: ChEMBL document CHEMBL4145673, “Glucopyranosylbianthrones from the Algerian Asphodelus tenuifolius: Structural Insights and Biological Evaluation on Melanoma Cancer Cells” (J Nat Prod, 2018)
Active and inactive are the calls of the source. No cut-off for these calls is given here.

Tests used:
[1] = test system: A-375; experiment: Cell cycle arrest in human A375 cells assessed as increase in accumulation at G2/M-phase at 20 to 40 uM measured after 48 hrs by propidium iodide staining based flow cytometry; type: functional
Procedure, shortened: (§1)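 A375 cells exposed 48 h (text gives 20, 30, 40 μM; methods give 10, 20, 40 μM), harvested, washed in cold PBS, stained 30 min at 4 °C in hypotonic PI buffer (0.1% sodium citrate, 0.1% Triton X-100, 25 μg/mL PI, 10 μg/mL RNase A). Flow cytometry for G0/G1, S, G2/M distribution and hypodiploid nuclei; means ± SD, triplicate determinations; two-way ANOVA with Bonferroni.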

[2] = test system: A-375; experiment: Cell cycle arrest in human A375 cells assessed as decrease in accumulation at G1-phase at 20 to 40 uM measured after 48 hrs by propidium iodide staining based flow cytometry; type: functional; procedure, shortened: as §1
[3] = test system: A-375; experiment: Cell cycle arrest in human A375 cells measured after 48 hrs by propidium iodide staining based flow cytometry; type: functional; procedure, shortened: as §1
[4] = test system: A-375; experiment: Cell cycle arrest in human A375 cells assessed as decrease in accumulation at S-phase at 20 to 40 uM measured after 48 hrs by propidium iodide staining based flow cytometry; type: functional; procedure, shortened: as §1
[5] = test system: A-375; experiment: Antiproliferative activity against human A375 cells measured after 48 hrs by MTT assay; type: functional, cell-based
Procedure, shortened: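 A375 melanoma cells grown in DMEM with 10% FBS, 2 mM L-glutamine, penicillin/streptomycin at 37 °C, 5% CO2, subcultured every 2 days; seeded 1 × 10^4/well in triplicate, exposed 48 h to 5−50 μM (DMSO stock diluted into medium; vehicle control 0.1% v/v DMSO). MTT conversion read-out; IC50 from viability dose−response curves versus DMSO-treated control.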

[6] = test system: A-375; experiment: Cell cycle arrest in human A375 cells assessed as increase in accumulation at S-phase at 20 to 40 uM measured after 48 hrs by propidium iodide staining based flow cytometry; type: functional; procedure, shortened: as §1
[7] = test system: A-375; experiment: Induction of apoptosis in human A375 cells assessed as increase in hypodiploid nuclei at 20 to 40 uM measured after 48 hrs by propidium iodide staining based flow cytometry relative to control; type: functional; procedure, shortened: as §1

Structure (SMILES): Cc1cc(O)c2c(c1)[C@](O)(C1O[C@H](CO)[C@@H](O)[C@H](O)[C@H]1O)c1ccc(-c3c(C)cc(O)c4c3C(=O)c3cccc(O)c3C4=O)c(O)c1C2=O (atropisomer P) [listing 1 of 2 here]
- Activity [1]: Active
- Activity [2]: Active
- Activity [3]: Dose-dependent effect
- Activity [4]: Active
- Activity [5]: Dose-dependent effect

Structure (SMILES): Cc1cc(O)c2c(c1)[C@](O)(C1O[C@H](CO)[C@@H](O)[C@H](O)[C@H]1O)c1ccc(-c3c(C)cc(O)c4c3C(=O)c3cccc(O)c3C4=O)c(O)c1C2=O (single isomer, unassigned; atropisomer M) [listing 1 of 2 here]
- Activity [2]: Active
- Activity [3]: Dose-dependent effect
- Activity [5]: Dose-dependent effect
- Activity [6]: Active

Structure (SMILES): Cc1cc(O)c2c(c1)[C@](O)(C1O[C@H](CO)[C@@H](O)[C@H](O)[C@H]1O)c1ccc(-c3c(C)cc(O)c4c3C(=O)c3cccc(O)c3C4=O)c(O)c1C2=O (single isomer, unassigned; atropisomer M) [listing 2 of 2 here]
- Activity [7]: 13.2%
- IC50 ([5]; Homo sapiens, A-375, 48 h): 20.6 µM

Structure (SMILES): Cc1cc(O)c2c(c1)[C@](O)(C1O[C@H](CO)[C@@H](O)[C@H](O)[C@H]1O)c1ccc(-c3c(C)cc(O)c4c3C(=O)c3cccc(O)c3C4=O)c(O)c1C2=O (atropisomer P) [listing 2 of 2 here]
- Activity [7]: 12.2%
- IC50 ([5]; a-375): 23.2 µM
